Experimental findings from ChEMBL document CHEMBL2380219, “Physalin A induces apoptotic cell death and protective autophagy in HT1080 human fibrosarcoma cells” (J Nat Prod, 2013) are described below.

Calls of active or inactive are those of the source. No cut-off for these calls is given here.

Common to all, as to format: functional, cell-based
The test system of test [1] is HT-1080. Put plainly: Cytotoxicity against human HT1080 cells assessed as growth inhibition at 10 uM pretreated with z-DEVD-FMK for 1 hr prior to compound addition measured after 24 hrs by MTT assay. Put shortly: (§1)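 HT1080 seeded 0.8 × 10^4 cells/well. MTT 2 h at 37 °C, formazan in DMSO, A492 read. Inhibition % calculated against untreated and blank wells.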
In general terms: Formazan colour is commonly taken as a measure of viable cells.

Test [2] has as its system HT-1080. Description: Induction of apoptosis in human HT1080 cells assessed as appearance of membrane blebbing at 10 uM after 24 hrs by acridine orange staining-based fluorescence microscopic analysis. The method in brief: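 HT1080 cells, 2 × 10^4/well, cultured 24 h, then exposed to 10 μM for 24 h. Stained with acridine orange 20 μg/mL for 15 min in the dark and examined by fluorescence microscopy at 200×.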

Test [3] deals with HT-1080. Put plainly: Induction of apoptosis in human HT1080 cells assessed as change in cytochrome C expression at 10 uM after 6 to 24 hrs by Western blotting analysis. The method in brief:
(§2)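 HT1080 cells treated with 10 μM for 6, 12, 18 and 24 h. Adherent and floating cells lysed 60 min at 4 °C in Hepes pH 7.4/1% Triton X-100 buffer with phosphatase and protease inhibitors. Equal protein run on 12% SDS-PAGE, transferred to nitrocellulose, probed with specific antibodies, HRP/ECL detection. Band density normalized to β-actin; n = 3.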
On the technique in general: In western blotting, separated proteins are transferred to a membrane and probed.

A further test has as its system A549. Put plainly: Cytotoxicity against human A549 cells assessed as growth inhibition after 24 hrs by MTT assay. Put shortly: (§3)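 Seeded 0.8 × 10^4 cells/well, cultured 24 h, then exposed to 0, 10, 20, 40 or 80 μM for 24 h (DMSO <0.05%) in RPMI 1640 or MEM with 10% FBS. Adherent lines rinsed with PBS, given MTT 2 h at 37 °C. Suspension lines (U937, HL60) given MTT 2 h, then centrifuged. Formazan dissolved in DMSO, A492 read. Inhibition % = (control − sample)/(control − blank) × 100.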

The test system of test [4] is HT-1080. Put plainly: Induction of apoptosis in human HT1080 cells assessed as upregulation of FADD protein expression at 10 uM pretreated with 3MA for 1 hr prior to compound addition measured after 24 hrs by Western blotting analysis. The method in brief:
(§4)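 HT1080 cells pretreated 1 h with 1 mM 3MA or 1 nM rapamycin, then co-incubated with 10 μM for 24 h. Adherent and floating cells lysed in Hepes pH 7.4/Triton buffer. 12% SDS-PAGE, nitrocellulose, antibodies against Fas, FADD, caspase-8, caspase-3, PARP and ICAD, ECL detection. Densities normalized to β-actin; n = 3.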

In test [5] the test system is HT-1080. Description: Induction of autophagy in human HT1080 cells assessed as increase in autophagy ratio at 10 uM pretreated with 3MA for 1 hr prior to compound addition measured after 24 hrs by MDC staining-based FACS flow cytometric analysis. The method in brief:
(§5)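 HT1080 cells seeded at 3 × 10^5 per flask and grown 24 h. Pretreated 1 h with 1 mM 3MA or 1 nM rapamycin, then 10 μM for 24 h. Collected cells stained with 0.05 mM MDC at 37 °C for 1 h. MDC-positive ratio measured by flow cytometry, n = 3, mean ± SD.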
For orientation: Flow cytometry measures light scatter and fluorescence of single cells or particles in a stream.

Test [6] has as its system HT-1080. Description: Induction of apoptosis in human HT1080 cells assessed as downregulation of ICAD at 10 uM after 6 to 24 hrs by Western blotting analysis. Put shortly: as §2
In the next test the test system is MCF7. Description: Cytotoxicity against human MCF7 cells assessed as growth inhibition after 24 hrs by MTT assay. Put shortly:
as §3

The test system of test [7] is HT-1080. Put plainly: Induction of apoptosis in human HT1080 cells assessed as change in BAX expression at 10 uM after 6 to 24 hrs by Western blotting analysis. Put shortly:
as §2

Test [8] concerns HT-1080. Description: Induction of autophagy in human HT1080 cells assessed as autophagic vacuole formation at 10 uM pretreated with rapamycin for 1 hr prior to compound addition measured after 24 hrs by MDC staining-based FACS flow cytometric analysis. Put shortly:
as §5

The next test relates to A-431. Description: Cytotoxicity against human A431 cells assessed as growth inhibition after 24 hrs by MTT assay. The method in brief: as §3
For a further test, the system named is HCT-116. Put plainly: Cytotoxicity against human HCT116 cells assessed as growth inhibition after 24 hrs by MTT assay. The method in brief: as §3
In test [9] the test system is HT-1080. Description: Induction of apoptosis in human HT1080 cells assessed as procaspase-8 cleavage at 10 uM by Western blotting analysis. As to conditions: TDE = time-dependent effect.
For test [10], the system named is HT-1080. Put plainly: Cytotoxicity against human HT1080 cells assessed as growth inhibition at 10 uM pretreated with rapamycin for 1 hr prior to compound addition measured after 24 hrs by MTT assay. Put shortly: as §1
Test [11] concerns HT-1080. Put plainly: Induction of autophagy in human HT1080 cells assessed as conversion from LC31to LC32 at 10 uM pretreated with 3MA for 1 hr prior to compound addition measured after 24 hrs by Western blotting analysis. The method in brief:
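HT1080 cells pretreated 1 h with 1 mM 3MA or 1 nM rapamycin, then 10 μM added for 24 h. Adherent and floating cells lysed in Hepes pH 7.4/Triton buffer. Equal protein on 12% SDS-PAGE and nitrocellulose, probed for beclin 1 and LC3, ECL detection. Normalized to β-actin, n = 3.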

Test [12] concerns HT-1080. Description: Induction of apoptosis in human HT1080 cells assessed as increase in FAS protein expression at 10 uM after 6 to 24 hrs by Western blotting analysis. The method in brief:
as §2

The subject of test [13] is HT-1080. Put plainly: Induction of autophagy in human HT1080 cells assessed as upregulation of beclin 1 at 10 uM by Western blotting analysis. As to conditions: TDE = time-dependent effect. Put shortly: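 HT1080 cells exposed to 10 μM for 6, 12, 18 and 24 h, then lysed in Hepes pH 7.4/Triton buffer at 4 °C for 60 min. Equal protein run on 12% SDS-PAGE, blotted to nitrocellulose, probed for beclin 1 and LC3, ECL detection. Densities taken relative to β-actin, n = 3.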

Test [14] relates to HT-1080. Put plainly: Induction of apoptosis in human HT1080 cells assessed as upregulation of FAS protein expression at 10 uM pretreated with 3MA for 1 hr prior to compound addition measured after 24 hrs by Western blotting analysis. Put shortly: as §4
For test [15], the system named is HT-1080. Put plainly: Induction of apoptosis in human HT1080 cells assessed as increase in procaspase-8 cleavage at 10 uM pretreated with rapamycin for 1 hr prior to compound addition measured after 24 hrs by Western blotting analysis. The method in brief: as §4
The test system of test [16] is HT-1080. Put plainly: Induction of apoptosis in human HT1080 cells assessed as increase in apoptotic ratio at 10 uM pretreated with rapamycin for 1 hr prior to compound addition measured after 24 hrs by propidium iodide staining-based FACS flow cytometric analysis.
Test [17] concerns HT-1080. Put plainly: Induction of autophagy in human HT1080 cells assessed as autophagic vacuole formation at 10 uM pretreated with 3MA for 1 hr prior to compound addition measured after 24 hrs by MDC staining-based FACS flow cytometric analysis. Put shortly: as §5
Test [18] has as its system HT-1080. Put plainly: Induction of autophagy in human HT1080 cells assessed as increase in autophagolysosomes at 10 uM by MDC staining-based fluorescence microscopic analysis. Put shortly: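 HT1080 cells at 2 × 10^4 per well, cultured 24 h, then given 10 μM for 24 h. Stained with 0.05 mM MDC at 37 °C for 1 h. Autophagolysosomes viewed by fluorescence microscopy at 200×.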

Test [19] has as its system HT-1080. Description: Cytotoxicity against human HT1080 cells assessed as growth inhibition at 10 uM pretreated with z-IETD-FMK for 1 hr prior to compound addition measured after 24 hrs by MTT assay. The method in brief:
as §1

With `C=C1C(=O)O[C@@H]2C[C@@]1(C)[C@@H]1C(=O)[C@]3(O)O[C@]14[C@@]2(C)OC(=O)[C@@]4(O)CC[C@H]1[C@H]3[C@H](O)C=C2CC=CC(=O)[C@@]21C` [PHYSALIN A], the “growth inhibition (GI)” value with HT-1080 [1] and in the test with HT-1080 [19] was “Active” in each case. The result in the test on HT-1080 [2], with HT-1080 [4], in the test on HT-1080 [6], with HT-1080 [8], in the test on HT-1080 [12] and in the test on HT-1080 [14] was Active. Moreover, the result in the test with HT-1080 [18] was Active. For the same compound, the outcome in the test on HT-1080 [3], in the test on HT-1080 [5], with HT-1080 [7], with HT-1080 [11], in the test on HT-1080 [15] and in the test with HT-1080 [16] was inactive. Besides, the outcome with HT-1080 [17] was inactive. Also, the “growth inhibition (GI)” value with A549, in the test on MCF7, with A-431 and in the test on HCT-116 was “Dose-dependent effect” each time. The Activity result in the test with HT-1080 [9] and in the test on HT-1080 [13] was “tde” each time. In addition, the “growth inhibition (GI)” value in the test with HT-1080 [10] was “inactive”.
